# From PubChem BioAssay
# Active and inactive are the calls of the source.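 The calls were made as follows, unless noted: active = fluorescence slope higher than the sample average by over 3 SD (cut at about -0.22 in these data, passing the limit was not always enough); inactive = the rest.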
# Tests used:
# [1] = inhibitors of TNFa-induced NFkB p65 translocation, primary screen, imaging, HUVEC, MLSMR starter and 10KST1 sets (AID 438;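 active = inhibition above 20% together with a positive visual image hit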;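 also: compound added about 3h40 before a 20 min TNFalpha stimulation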;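 as to inhibition: signal is the nuclear over cytoplasmic p65 intensity ratio per well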); conditions: HUVEC TNFa-induced p65 nuclear translocation; cell count: measured here: nuclei count (cytotoxicity indicator), at 2.08 µM; inhibition: at 2 µM, stronger effect = higher value, 0% TNFa-plus-vehicle, 100% no-TNFa wells
# [2] = reduction of polyQ htt aggregates in cells – imaging, exon1htt(103Q)mCFP cells, high-content imaging, primary screen (AID 483;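 active = visual image review flags a hit and inhibition of aggregation exceeds 20%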;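 also: compound exposure lasted 3 days before fixation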;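 as to nuclei count: percent of the per-plate median nuclei count of sample wells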); conditions: exon1htt(103Q)mCFP cell line, aggregate imaging, at 2 µM; inhibition of aggregation: stronger effect = higher value; nuclei count: measured here: cell count, toxicity
# [3] = endothelial E-selectin expression blockers – imaging, HUVEC, immunofluorescence, MLSMR starter and 10KST1 sets, primary screen (AID 487;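 active = visually confirmed hit in the image check and inhibition above 20%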;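 as to inhibition: signal is fraction of cell area covered by stained E-selectin grains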;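 as to nuclei count: 100% = median nuclei count of all wells on the same plate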); conditions: HUVEC TNFalpha-induced E-selectin immunofluorescence imaging, at 2 µM; inhibition: stronger effect = higher value; nuclei count: measured here: cell number, toxicity
# [4] = biological target: Voltage-gated potassium channel subunit beta-2 (Rattus norvegicus) (UniProt P62483); test: inhibitors of rat Kvbeta2 reductase activity – biochemical, NADPH fluorescence, primary screen (AID 622); conditions: recombinant KvBeta, 4-cyanobenzaldehyde reduction, at 10 µM, stronger effect = higher value;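 also: slope of raw intensity against log time taken from 70 to 1610 s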
# [5] = biological target: Voltage-gated potassium channel subunit beta-2 (Rattus norvegicus) (UniProt P62483); test: enhancers of rat Kvbeta2 NADPH turnover – biochemical, NADPH fluorescence, primary screen (AID 623;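 active = NADPH fluorescence slope more negative than the mean of all samples by about 3 SD, 99.7% confidence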;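 also: fluorescence intensity change per second fitted from 20 to 320 s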); conditions: Recombinant KvBeta, NADPH fluorescence decrease slope, 10 min; at 10 µM; stronger effect = lower value
# [6] = biological target: Alpha-2C adrenergic receptor (Homo sapiens) (UniProt P18825); test: compounds altering alpha2C-coupled GIRK flux – cell-based, HEK293 alpha2C/GIRK1/2, thallium flux, primary screen (AID 624;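 active = fluorescence slope after compound addition differing from the mean of all screened samples at 99.7% confidence, in either direction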;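 also: slope of fluorescence ratio to pre-addition baseline per second over 15 to 24 s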); conditions: thallium flux BTC fluorescence, at 10 µM, actives lie on both sides
# [7] = inhibitors of larval lipid processing in zebrafish, primary screen, whole organism, PED6 fluorescence, gall bladder and intestine (AID 686;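 active = a full or partial loss of lipid-probe fluorescence in the fish gall bladder, intestine or both, judged by eye; inactive = no fluorescence loss, or compound toxic to the fish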;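 also: larvae 5 to 7 days old with five fish per well; signal comes from phospholipase A2 cleavage of quenched PED6 carried via bile; overnight exposure to compound and PED6 before scoring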); conditions: Zebrafish larvae PED6 lipid processing, fluorescence scoring; screened at 20 µM (by protocol)
# Procedure, shortened: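 system = live zebrafish larvae aged 5-7 days, whole organism | probe or stimulus = ingested quenched lipid PED6 at 100 nM | doses = 20 µM single dose | timing = overnight exposure | detection = fluorescence microscopy with visual scoring of gall bladder and intestine | read-out = visual per-well fluorescence inhibition score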
# [8] = blockers of RIG-like receptor reporter activation – cell-based, Sendai virus stimulus, luciferase, 10K MLSCN set, TLR/RLR signaling modifier project, primary screen (AID 602276;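 active = inhibition at or above 50% at 10 µM; inactive = inhibition below 50%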;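 also: firefly luciferase from ISG56 promoter only with Renilla not read in this screen; 0% = Sendai virus plus DMSO and 100% = medium plus DMSO without virus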); conditions: HEK293 RL24 IRF3 luciferase reporter, at 10 µM, stronger effect = higher value
# [9] = TLR3 IRF3 reporter activation blockers – cell-based, poly I:C stimulus, luciferase, 10K MLSCN set, primary screen (AID 602277;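 active = inhibition of the reporter signal at or above 50%; inactive = inhibition below 50%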); conditions: HEK293-TLR3 RL24 IRF3 luciferase reporter, at 10 µM, stronger effect = higher value
# [10] = biological target: Muscarinic acetylcholine receptor M4 (Homo sapiens) (UniProt P08173); test: M4-linked GIRK flux change, two-sided – cell-based, HEK293 M4/GIRK, thallium flux, BTC-AM, M4 allosteric agonist project, primary screen (AID 625;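 active = fluorescence slope after compound addition differing from the mean of all tested samples at 99.7% confidence, mostly higher but some lower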;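 also: thallium influx through GIRK channels coupled to M4 in HEK293 cells with BTC-AM dye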); conditions: at 10 µM, actives lie on both sides
# Procedure, shortened: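 Material – HEK293 cells with M4 receptor and GIRK channels · Buffer or medium – pH 7.3 thallium assay buffer · Doses – one dose, 10 µM final · Timing – cells overnight at 37 °C, BTC-AM loading 1 h, reads 2 min total · Measured by – kinetic fluorescence with BTC-AM dye · Controls – carbachol and DMSO controls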
# Muscarinic acetylcholine receptor M4 (Homo sapiens), sequence (P08173 whole entry, looked up): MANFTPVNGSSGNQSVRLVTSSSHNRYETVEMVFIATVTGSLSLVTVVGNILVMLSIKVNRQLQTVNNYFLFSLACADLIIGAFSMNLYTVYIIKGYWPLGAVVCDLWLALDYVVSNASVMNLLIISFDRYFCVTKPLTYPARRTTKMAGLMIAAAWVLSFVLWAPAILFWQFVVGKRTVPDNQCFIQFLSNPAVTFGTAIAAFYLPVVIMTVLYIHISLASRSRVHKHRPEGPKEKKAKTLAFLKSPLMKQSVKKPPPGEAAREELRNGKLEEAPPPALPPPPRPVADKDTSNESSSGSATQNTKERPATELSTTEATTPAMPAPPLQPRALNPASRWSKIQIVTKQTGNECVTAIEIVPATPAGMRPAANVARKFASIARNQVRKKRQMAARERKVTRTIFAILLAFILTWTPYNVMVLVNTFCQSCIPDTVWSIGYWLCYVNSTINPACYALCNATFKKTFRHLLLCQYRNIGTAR
# Voltage-gated potassium channel subunit beta-2 (Rattus norvegicus), sequence (P62483 whole entry, looked up): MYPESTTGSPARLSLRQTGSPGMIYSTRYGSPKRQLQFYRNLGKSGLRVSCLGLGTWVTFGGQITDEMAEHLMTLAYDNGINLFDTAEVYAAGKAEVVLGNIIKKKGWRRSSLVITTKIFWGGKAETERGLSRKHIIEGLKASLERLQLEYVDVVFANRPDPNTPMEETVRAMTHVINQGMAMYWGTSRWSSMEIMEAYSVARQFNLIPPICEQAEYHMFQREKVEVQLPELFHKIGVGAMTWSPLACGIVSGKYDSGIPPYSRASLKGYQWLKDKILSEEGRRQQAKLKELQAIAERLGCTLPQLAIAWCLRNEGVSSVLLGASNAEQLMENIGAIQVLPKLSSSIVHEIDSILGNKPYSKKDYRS
# Alpha-2C adrenergic receptor (Homo sapiens), sequence (P18825 whole entry, looked up): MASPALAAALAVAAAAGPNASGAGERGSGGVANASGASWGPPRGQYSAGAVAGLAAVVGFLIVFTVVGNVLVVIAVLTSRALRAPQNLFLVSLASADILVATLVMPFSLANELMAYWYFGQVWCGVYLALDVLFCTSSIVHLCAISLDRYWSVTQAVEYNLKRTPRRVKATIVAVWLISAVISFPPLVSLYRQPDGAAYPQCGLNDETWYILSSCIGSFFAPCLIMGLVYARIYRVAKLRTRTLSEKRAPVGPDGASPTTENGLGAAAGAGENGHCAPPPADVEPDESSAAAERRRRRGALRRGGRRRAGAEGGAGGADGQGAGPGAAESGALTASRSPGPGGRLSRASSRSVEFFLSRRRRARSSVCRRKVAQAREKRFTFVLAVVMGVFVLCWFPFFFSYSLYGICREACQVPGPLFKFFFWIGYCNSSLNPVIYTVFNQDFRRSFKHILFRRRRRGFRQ
Compound,cell count [1],inhibition [1],inhibition of aggregation [2],nuclei count [2],inhibition [3],nuclei count [3],fluorescence slope [4],NADPH fluorescence slope [5],slope [6],outcome [7],inhibition [8],inhibition [9],fluorescence slope [10]
CC(Sc1n[nH]c(=O)[nH]c1=O)C(=O)OCc1ccccc1 (stereo not given),281,-2.5% (inactive),10.6% (inactive),89.4%,-83.4% (inactive),116%,-0.305 (inactive),-2.2e-05 (inactive),0.00608 (inactive),inactive,14.4% (inactive),10.9% (inactive),
Cn1c(=O)cc(SCC(=O)NCc2cccnc2)c2ccccc21,634,2.8% (inactive),3.4% (inactive),104%,-48.7% (inactive),110%,-0.31 (inactive),-3.9e-05 (inactive),0.00505 (inactive),inactive,9.23% (inactive),9.63% (inactive),
CC(=O)Nc1ccc(NC(=O)Cn2cnc3c(cnn3C(C)(C)C)c2=O)cc1,586,-3.3% (inactive),8.4% (inactive),104%,0.5% (inactive),111%,-0.37 (inactive),-4e-05 (inactive),0.00604 (inactive),inactive,2.03% (inactive),2.5% (inactive),
O=C(Nc1nnc(SCC(=O)N2CCCCC2)s1)C1CCCCC1,437,-3.4% (inactive),1.9% (inactive),99.2%,-34.7% (inactive),118%,-0.346 (inactive),-3.5e-05 (inactive),0.00464 (inactive),inactive,9.52% (inactive),13.5% (inactive),
Cc1cc(NC(=O)C(C)(C)C)no1,507,-8.7% (inactive),-18% (inactive),118%,-50.6% (inactive),124%,-0.29 (inactive),-1.1e-05 (inactive),0.005 (inactive),inactive,16.1% (inactive),20.8% (inactive),
COC(=O)c1ccc(COC(=O)c2c(C)nn(Cc3ccccc3Cl)c2Cl)o1,431,-20.9% (inactive),7% (inactive),73.5%,46.3% (inactive),70.3%,-0.408 (inactive),1.7e-05 (inactive),0.00741 (inactive),inactive,17.9% (inactive),19.2% (inactive),
CCN(CC)S(=O)(=O)c1cccc(-c2nnc(SCCOc3ccccc3C)o2)c1,356,0.4% (inactive),-13.5% (inactive),95.4%,3.8% (inactive),114%,-0.458 (inactive),-8e-05 (inactive),0.00732 (inactive),inactive,9.64% (inactive),-24.4% (inactive),
Cc1cnc(C(=O)Nc2ccc(N3CCOCC3)cc2)cn1,392,3% (inactive),-7.7% (inactive),117%,4.5% (inactive),101%,-0.524 (inactive),-2.8e-05 (inactive),,,-19.8% (inactive),-62% (inactive),0.00612 (inactive)
CSc1cccc(NC(=O)C2CCCN2S(=O)(=O)c2ccc3c(c2)CCC(=O)N3)c1 (stereo not given),571,-6.9% (inactive),-43.4% (inactive),99.9%,-72.3% (inactive),108%,-0.456 (inactive),4.1e-06 (inactive),,,4.83% (inactive),8.19% (inactive),0.00486 (inactive)
COc1cc2c(cc1OC)CN(Cc1nc3ccsc3c(=O)[nH]1)CC2,335,-6.2% (inactive),26.3% (inactive),93%,-5.2% (inactive),110%,-0.579 (inactive),-3.9e-05 (inactive),,,24.1% (inactive),41.1% (inactive),0.0061 (inactive)
COc1ccc(-n2nc3cc(C)c(N)c(Br)c3n2)cc1,336,-6.8% (inactive),3.9% (inactive),59.9%,-17.3% (inactive),83.5%,-0.411 (inactive),-4.9e-05 (inactive),0.00393 (inactive),inactive,-10.7% (inactive),-36.5% (inactive),
COc1cc(NC(=O)c2ccco2)c(OC)cc1NC(=O)CCC(=O)Nc1cc(C)cc(C)c1,534,-0.3% (inactive),18.3% (inactive),72.2%,26.4% (inactive),68.3%,-0.279 (inactive),6.9e-06 (inactive),,,16% (inactive),27.3% (inactive),0.00626 (inactive)
